In ChEMBL document CHEMBL3779860, “A Designed Tryptophan- and Lysine/Arginine-Rich Antimicrobial Peptide with Therapeutic Potential for Clinical Antibiotic-Resistant Candida albicans Vaginitis” (J Med Chem, 2016):
The source made the active and inactive calls. The calls are words filed in the database; no cut-off is given here.

Key:
Candida albicans [1] = assay: Antimicrobial activity against antibiotic resistant Candida albicans clinical isolate 08032815 compound treated in NaCl solution measured after 36 hrs by disc diffusion method; assay type: functional; conditions: isolate 08032815, 36 h
Summary of the method: (§1)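 Salt-tolerance test: peptide at 2 mg/mL was prepared in sterile ddH2O, in 150 mM NaCl, or in PBS (150 mM NaCl, 2.7 mM KCl, 1.5 mM KH2PO4, 8 mM K2HPO4, pH 7.2). Anti-C. albicans activity was then assessed by inhibition zone on Sabouraud medium with 0.7% agar.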

Candida albicans [2] = assay: Antimicrobial activity against antibiotic resistant Candida albicans clinical isolate 08030809 compound treated in double distilled water measured after 36 hrs by disc diffusion method; assay type: functional; conditions: isolate 08030809, 36 h; summary of the method: as §1
Candida albicans [3] = assay: Antimicrobial activity against antibiotic resistant Candida albicans clinical isolate 08030809 after 16 hrs by broth dilution method; assay type: functional; conditions: isolate 08030809, 16 h
Summary of the method: (§2)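 Broth microdilution in Sabouraud liquid medium. Samples are stocks in 0.9% NaCl, 10 µL added to 90 µL broth plus 100 µL of 2 × 10^5 CFU/mL yeast suspension. Incubated 16 h at 28°C, growth read by A600. MIC is the lowest concentration completely inhibiting growth; mean of three independent experiments.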

Candida albicans [4] = assay: Antimicrobial activity against antibiotic resistant Candida albicans clinical isolate 08022710 after 16 hrs by broth dilution method; assay type: functional; conditions: isolate 08022710, 16 h; summary of the method: as §2
Candida albicans [5] = assay: Antimicrobial activity against antibiotic resistant Candida albicans clinical isolate 08030809 assessed as clone count at MIC after 3 hrs by colony counting assay (reference value: 3687 +/- 543 CFU); assay type: functional
Candida albicans [6] = assay: Antimicrobial activity against antibiotic resistant Candida albicans clinical isolate 08030809 assessed as clone count at MIC after 24 hrs by colony counting assay (Rvb > 10^5 CFU); assay type: functional
Candida albicans [7] = assay: Antimicrobial activity against antibiotic resistant Candida albicans clinical isolate 08030809 assessed as clone count at 5 times MIC after 3 hrs by colony counting assay (reference value: 3687 +/- 543 CFU); assay type: functional
Candida albicans [8] = assay: Antimicrobial activity against antibiotic resistant Candida albicans clinical isolate 08030809 assessed as clone count at MIC after 30 mins by colony counting assay (reference value: 156 +/- 16 CFU); assay type: functional
Mus musculus [9] = assay: Antiinflammatory activity in antibiotic resistant Candida albicans clinical isolate 08030809 induced mouse vaginitis model assessed as reduction in microabscess number in vaginal tissue at 50 ug administered as intravaginal instillation measured after 16 days by hematoxylin-eosin staining based microscopic method; assay type: functional, organism-based; conditions: Vagina
Summary of the method: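 Mice given weekly subcutaneous estradiol valerate (0.5 mg in 0.1 mL vegetable oil) 72 h before infection. Infected intravaginally with 20 µL of 10^7 CFU/mL C. albicans 08030809. Intravaginal instillation of 20 µL daily for 16 days. Vaginal canals excised after lavage, formalin-fixed, paraffin-embedded, HE-stained. Microabscesses counted per high-power field over 6 fields per section, three independent experiments.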

Mus musculus [10] = assay: Antiinflammatory activity in antibiotic resistant Candida albicans clinical isolate 08030809 induced mouse vaginitis model assessed as reduction in TNF-alpha secretion in vaginal tissue at 50 ug administered as intravaginal instillation measured on day 10 by ELISA; assay type: functional, Vagina
Summary of the method: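 Same estradiol-primed mouse model, infected intravaginally with C. albicans 08030809 and treated by intravaginal instillation (20 µL/mouse). Vaginal canals excised on day 10 of treatment and homogenised in 0.9% NaCl. Supernatant taken after 2,000 g for 15 min. TNF-α, IL-6, IL-1β and IL-10 measured by ELISA. Mean ± SE of three independent experiments; unpaired t-test versus vehicle.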

Candida albicans [11] = assay: Antimicrobial activity against antibiotic resistant Candida albicans clinical isolate 08030809 in mouse vaginitis model assessed as colony count in lavage liquid of vagina at 20 ug administered as intravaginal instillation measured on day 16; assay type: functional

Question: For H-VKRWKKWRWKWKKWV-NH2, which MIC (Candida albicans [1]) is on record?
Answer: Its MIC is 2.79 mg/L.

Question: What about the MIC (Candida albicans [2]) of the same substance?
Answer: Its MIC is 1.4 mg/L.

Question: What about the MIC (Candida albicans [3]) of the same substance?
Answer: The MIC was 1.4 mg/L.

Question: What about the MIC (Candida albicans [4]) of the same substance?
Answer: Its MIC is 4.69 mg/L.

Question: And the Activity (Candida albicans [5])?
Answer: Its Activity is 0 CFU.

Question: And the Activity (Candida albicans [6])?
Answer: Its Activity is 0 CFU.

Question: And the Activity (Candida albicans [7])?
Answer: The Activity was 0 CFU.

Question: And the Activity (Candida albicans [8])?
Answer: Its Activity is 0 CFU.

Question: And the Activity (Mus musculus [9])?
Answer: Its Activity is “Active”.

Question: What about the “inhibition (INH)” value (Mus musculus [10]) of the same substance?
Answer: Its value is 53%.

Question: What about the Activity (Candida albicans [11]) of the same substance?
Answer: Its Activity is 5.4 ×10³ CFU/ml.
